SR-BI DiI inh = inhibitors of mouse SR-BI mediated HDL lipid uptake | Q61009 | ldlA[mSR-BI] CHO cells, DiI-HDL uptake fluorescence, 3 h | inhibition, % at 12.5 µM | 320,000 compounds, 0.96% hits | AID 488896;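 active means mean replicate inhibition of at least 70% and a set share of replicates each scoring 70 or more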;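 further: 0% = median of neutral control wells and 100% = median of positive control wells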
SR-BI uptake up = SR-BI HDL lipid transfer activation. 320,000 compounds, 0.096% hits. activation, % at 12.5 µM. CHO ldlA[mSR-BI] cells, DiI-HDL uptake fluorescence, 3 h; 100 = double the neutral-control signal;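 active means mean replicate activation of at least 60% and every replicate at or above 60%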;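 further: 0% = median plate neutral-control signal and 100% = twice that signal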
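Test system: SR-BI-overexpressing, LDLR-lacking CHO cells; Medium: Ham's F12 with 0.5% BSA, HEPES 25 mM, pH 7.4; Schedule: 3 h, 37 °C; Technique: bottom-read fluorescence, 550/595 nm.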
GRK2 inh = blocks RNA aptamer binding to human GRK2. bead flow cytometry, FAM-aptamer displacement from GRK2. inhibition of aptamer binding, % at 10 µM. 330,000 compounds, 0.59% hits. AID 488847;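 active means inhibition of aptamer binding above 40%, roughly 3 SD of noise, on plates passing a quality check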;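 further: median bead fluorescence of bound FAM aptamer so fluorescent compounds give negative values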
Rin1 Abl inh = inhibitors of human Rin1-Abl protein interaction; inhibition, % at 7.35 µM; TR-FRET Rin1/Abl binding, biochemical; P00519+Q13671; 360,000 compounds, 0.4% hits; in the data active means inhibition above about 5%, passing the limit was not always enough
GRK2 inh confirm = human GRK2 inhibition confirmation, cherry pick 1; shares compounds with GRK2 inh; bead-bound GRK2, FAM-aptamer displacement, flow cytometry; aptamer displacement, % at 10 µM; 2,000 compounds, 4% hits;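 active means aptamer displacement above 40%, near three times the noise of non-fluorescent compounds, on plates passing quality checks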;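 further: negative values mostly reflect intrinsic compound fluorescence rather than true enhancement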
FAM quench CP1 = aptamer fluorescence quenching in GRK2 counter-screen | 2,000 tested, under 10 active | shares compounds with GRK2 inh | fluorescence response (% of DMSO), % at 10 µM | Carboxyfluorescein RNA aptamer on beads, flow cytometry quenching; hits give low values;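 active means compounds that quench the bead-bound fluorescent RNA probe, cutting fluorescence to under half of the solvent control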;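 further: counterscreen run without GRK2 so only probe quenching by compound is measured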
GRK2 CP2 = human GRK2 inhibition confirmation, cherry pick 2 | shares compounds with GRK2 inh | bead-bound GRK2, FAM-aptamer displacement, flow cytometry | inhibition of aptamer binding, % at 10 µM | 360 tested, under 10 active;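 active means inhibition of aptamer binding above 40%, about triple the noise seen with nonglowing compounds, on plates passing quality control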;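 further: negative values mostly come from compounds that fluoresce themselves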
FAM quench SP = quenches fluorescent RNA aptamer, GRK2 hit artifact; shares compounds with GRK2 inh; carboxyfluorescein RNA aptamer beads, flow cytometry quenching; hits give low values; fluorescence response vs DMSO, % at 10 µM; 360 tested, under 10 active; AID 588494;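 active means response vs DMSO under 50%, meaning signal dropped by over half, treated as fluorescence quencher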;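 further: labelled aptamer on streptavidin beads without GRK2 as a quench counter-screen; 100% = bead fluorescence of DMSO wells and lower means quenching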
* = called active by the depositor; . = no result given. Hits are enriched below; roughly 1.9% of the tested compounds scored in any of these assays.

SMILES	SR-BI DiI inh	SR-BI uptake up	GRK2 inh	Rin1 Abl inh	GRK2 inh confirm	FAM quench CP1	others
O=C(O)c1ccccc1-c1nnc2c(Cl)cc(C(F)(F)F)cn12	4	-4	7	1	2	101
CC(=O)c1ccc(NC(=O)c2cccc(N3C(=O)c4ccccc4C3=O)c2)cc1	-18	18	48*	0	.	.	GRK2 CP2=-254;FAM quench SP=101
CCOc1ccccc1C1c2[nH]c3ccccc3c2C[C@H]2C(=O)N(C3CCN(Cc4ccccc4)CC3)CC(=O)N12 (stereo partly drawn)	21	-21	0	-6	-13	101
O=C(c1ccc(S(=O)(=O)NCc2ccco2)cc1)N1CCN(c2ccc(F)cc2)CC1	27	-27	0	-1	.	.
CS(=O)(=O)N1CCN(C(=O)Cc2cccs2)CC1	3	-3	3	-1	.	.
CC(=O)Nc1cc(-c2cccc(C(=O)N(C)C)c2)cn2c(-c3ccc(C(C)=O)cc3)cnc12	.	.	.	-8	.	.
Cc1cccc(S(=O)(=O)Nc2cc(Cl)ccc2N2CCOCC2)c1	-7	7	81*	2	-2	106
CCC(C)NC(=O)CNC(=O)c1nn(-c2ccc(OC)cc2)c(=O)c2ccccc12 (stereo not drawn)	-14	14	44*	1	-2	93
COC(=O)c1cc(Cl)ccc1NCC(N)c1ccccc1 (stereo not drawn)	.	.	.	3	.	.
CC(C)(C)Cc1nnc(NS(=O)(=O)c2ccc([N+](=O)[O-])cc2)s1	8	-8	57*	-1	-1	97
Fc1ccccc1N1CCN(C(c2ccncc2)c2nnnn2C2CCCC2)CC1 (stereo not drawn)	0	0	53*	3	-2	104
O=C(NC1CCCc2ccccc21)C1CCN(c2nnc(-n3cccc3)s2)CC1 (stereo not drawn)	8	-8	0	0	-3	98
COc1ccc(C2=NO[C@@H]3C(=O)N(Cc4ccccc4)C(=O)[C@H]23)c(OC)c1	.	.	0	-3	.	.
Cn1cc(/C=N/NC(=O)c2ccccc2O)c2ccccc21	18	-18	0	-3	.	.
CC(C)C(C)NC(=O)CSc1ccc(S(=O)(=O)N2CCOCC2)cn1 (stereo not drawn)	-6	.	61*	5	0	100
COC(=O)c1cc(=O)c2c(ccc3oc(=O)ccc32)[nH]1	.	.	.	-1	.	.
COc1ccc2cc3c(N)nn(C(=O)c4ccccc4[N+](=O)[O-])c3nc2c1	32	-32	5	0	.	.
CC(=O)NN1CCc2cc3ccc(C)cc3nc21	-2	2	90*	0	-10	96
Cc1ccc(-c2csc3ncn(CC(=O)NCC(c4ccco4)N4CCCC4)c(=O)c23)cc1 (stereo not drawn)	10	-10	78*	0	-4	92
Cc1cc2cc(CNC(=O)c3ccc(S(=O)(=O)N4CCCCC4)cc3)ccc2n1C	33	-33	66*	-12	0	99	GRK2 CP2=-12;FAM quench SP=100
O=C(c1cc2ccccc2o1)N1CCCCCC1	-21	21	1	2	.	.
Nc1nc2sc3c(c2c(=O)s1)CCCC3	6	-6	0	-1	.	.
Cc1ccc(S(=O)(=O)N(C)c2ccc(C(=O)N3CCc4ccccc4C3)cc2)cc1	-6	6	57*	6	-4	98
NS(=O)(=O)c1ccc(NC(=S)N2CCC(O)CC2)cc1	-1	1	91*	-1	2	99
COc1ccc(-c2cc(C(F)(F)F)n3nc(C(=O)N4CCCCC4)cc3n2)cc1	70	-70	0	-2	.	.
Cc1cc(C)c(C(=O)Nc2ccc(S(=O)(=O)Nc3onc(C)c3C)cc2)c(C)c1	11	-11	37	0	-5	98
Cc1cc2cc(CNS(=O)(=O)c3ccccc3)ccc2n1C	-5	5	54*	-5	3	84
O=Cc1ccc(Oc2nc(Cl)ncc2F)cc1	58	-58	39	-6	12	91

High-throughput results (PubChem)
